High-throughput results as filed in PubChem.
Most compounds without a hit are left out; they make up all but 1.5% or so of the library.
GSIS activator = GLuc luminescence reporter in INS-1E cells, primary screen for activators of glucose-dependent secretion of insulin. INS-1E GLuc reporter insulin secretion, 2-3 h. activation, % at 16.6 µM. 0.61% of 370,000 active;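 active = lowest replicate activation of at least 40%, so every replicate reaches that level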
SIRT5 block = SIRT5 desuccinylase inhibitors, primary screen, biochemical, fluorescence imaging, single point, set 5. 1.1% of 330,000 active. AID 652115, 2013. NAD-dependent protein deacylase sirtuin-5, mitochondrial (Homo sapiens), Q9NXA8. Purified SirT5, succinyl-peptide AMC, trypsin-coupled fluorescence. inhibition, % at 15 µM; in the data active = inhibition above about 15%
PDI inh = inhibitors of human PDI, primary screen, biochemical, turbidity, single point, plate reader. Protein disulfide-isomerase (Homo sapiens), P07237. PDI insulin aggregation turbidity, A650, 90 min. 0.052% of 350,000 active. AID 588391, 2011. inhibition, % at 10 µM;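 active = mean inhibition across replicates of 30% or more, whatever share of single replicates reach that level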
ERp5 inh = inhibitors of ERp5-driven insulin aggregation, primary screen, biochemical, turbidity, absorbance 650 nm, single point; 90 min; inhibition, % at 9.99 µM; 0.05% of 350,000 active;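 active = mean replicate inhibition above about 25%, with every replicate also reaching it, limit read from the data, passing the limit was not always enough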
Target sequence (Q15084 whole entry, looked up): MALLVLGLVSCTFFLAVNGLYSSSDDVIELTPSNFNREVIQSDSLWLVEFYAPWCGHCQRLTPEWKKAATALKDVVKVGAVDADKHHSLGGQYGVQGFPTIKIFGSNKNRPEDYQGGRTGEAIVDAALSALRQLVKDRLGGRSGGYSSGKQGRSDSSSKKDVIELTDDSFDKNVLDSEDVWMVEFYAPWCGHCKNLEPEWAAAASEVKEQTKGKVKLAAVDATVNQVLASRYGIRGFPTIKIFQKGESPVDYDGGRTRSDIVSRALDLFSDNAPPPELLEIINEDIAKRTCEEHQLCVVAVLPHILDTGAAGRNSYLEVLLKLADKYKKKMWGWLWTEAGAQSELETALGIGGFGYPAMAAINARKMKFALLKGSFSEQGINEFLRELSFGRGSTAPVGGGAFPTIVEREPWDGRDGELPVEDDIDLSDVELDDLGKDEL
S100A4 MyoIIA = inhibitors of S100A4-myosin IIA peptide binding, primary screen, biochemical, fluorescence polarization, TAMRA-MyoIIA peptide; AID 652163, 2013; 0.14% of 360,000 active; inhibition, % at 10.7 µM; Protein S100-A4 (Homo sapiens), P26447;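 active = mean inhibition of at least 70% across replicates, with every replicate also reaching that level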
Target sequence (P26447 whole entry, looked up): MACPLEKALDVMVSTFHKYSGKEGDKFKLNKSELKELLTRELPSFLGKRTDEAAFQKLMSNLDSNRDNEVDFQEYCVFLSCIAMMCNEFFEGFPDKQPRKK
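Test system: S100A4 monomer protein; Medium: HEPES pH 7.2 with CaCl2, KCl, NaCl, DTT, Triton; Probe or stimulus: TAMRA-labelled myosin IIA heavy-chain peptide probe, 5 nM; Doses: one dose per compound; Times: polarization read 5 min after assay mix addition, stable 5–60 min; Benchmarks: neutral control DMSO, positive control TFP.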
A number is an active result.

How did CC(C)CCOP(=O)(c1ccccc1)c1ccccc1 do in these assays?
GSIS activator: 64; PDI inh: inactive

What do the screens show for `CCOC(=O)C1=C(COC(=O)/C=C/c2ccccc2F)NC(=O)NC1C` (stereo not drawn)?
GSIS activator: inactive; SIRT5 block: inactive; PDI inh: inactive; ERp5 inh: inactive; S100A4 MyoIIA: inactive

How did CC(Oc1ccccc1)C(=O)Nc1nnc(C2CCCCC2)s1 (stereo not drawn) do in these assays?
GSIS activator: inactive; SIRT5 block: 22; PDI inh: inactive; ERp5 inh: inactive; S100A4 MyoIIA: inactive

Results for O=C(O)c1cc(-c2ccc(/C=N/NC(=S)Nc3ccccc3)o2)ccc1Cl ?
GSIS activator: inactive; SIRT5 block: 16; PDI inh: inactive; ERp5 inh: inactive; S100A4 MyoIIA: inactive

Results for COc1ccc(CNC(=O)c2cc(-c3ccc(OC)c(OC)c3)on2)cc1 ?
GSIS activator: 78; PDI inh: inactive

Results for CCN(CC)c1ccc(/C=N/N2CCN(Cc3ccccc3Cl)CC2)c(O)c1 ?
GSIS activator: inactive; SIRT5 block: inactive; PDI inh: inactive; ERp5 inh: inactive; S100A4 MyoIIA: inactive

How did O=C(C[C@H]1CC[C@H]2[C@@H](COC[C@@H](O)CN2S(=O)(=O)c2ccccc2)O1)NCc1ccc2c(c1)OCO2 do in these assays?
GSIS activator: inactive; SIRT5 block: inactive; ERp5 inh: inactive; S100A4 MyoIIA: inconclusive

How did CO[C@H]1CN(C)C(=O)c2cc(NC(=O)c3ccccc3F)ccc2OC[C@H](C)NC[C@@H]1C do in these assays?
GSIS activator: inactive; SIRT5 block: 25; ERp5 inh: inactive; S100A4 MyoIIA: inactive

Results for CCc1ccc(C2NC(=S)NC3=C2C(=O)N(c2ccccc2OC)C(c2ccc(CC)cc2)N3)cc1 (stereo not drawn) ?
GSIS activator: 127; PDI inh: inactive

What do the screens show for `CCS(=O)(=O)N1CCCCN2[C@H](CO)[C@H](c3ccc(-c4ccccc4)cc3)[C@H]2C1`?
GSIS activator: inactive; SIRT5 block: inactive; ERp5 inh: inactive; S100A4 MyoIIA: inactive

Results for CN(C)c1ccc2c(c1)[C@@H]1C[C@@H](CC(=O)NCc3ccccc3)O[C@H](CO)[C@@H]1O2 ?
GSIS activator: inactive; SIRT5 block: 20; ERp5 inh: inactive; S100A4 MyoIIA: inactive

How did CCCNC(=O)C[C@H]1CC[C@H]2[C@H](COc3ccc(NC(=O)c4cscn4)cc3C(=O)N2C)O1 do in these assays?
GSIS activator: inactive; SIRT5 block: inactive; ERp5 inh: inactive; S100A4 MyoIIA: inactive

What do the screens show for `Cc1ccccc1S(=O)(=O)N1CCCCN2[C@@H](CO)[C@@H](c3ccc(-c4ccccc4)cc3)[C@@H]2C1`?
SIRT5 block: inactive; ERp5 inh: inactive; S100A4 MyoIIA: inactive

Results for C[C@@H]1CN([C@@H](C)CO)C(=O)c2cccc(NS(=O)(=O)c3cn(C)cn3)c2O[C@@H]1CN(C)C(=O)Nc1ccc2c(c1)OCO2 ?
GSIS activator: inactive; SIRT5 block: inactive; ERp5 inh: inactive; S100A4 MyoIIA: inactive

Results for C[C@@H]1CN([C@@H](C)CO)S(=O)(=O)c2ccc(C3=CCCCC3)cc2O[C@H]1CN(C)C(=O)Cc1ccccc1 ?
GSIS activator: inactive; SIRT5 block: 16; ERp5 inh: inactive; S100A4 MyoIIA: inactive

Results for COc1ccc(CN/C(C)=C(/C#N)C(N)=O)cc1OC ?
GSIS activator: 65; PDI inh: inactive

How did N#Cc1sc2nc3c(c(-c4cccnc4)c2c1N)CCC3 do in these assays?
GSIS activator: 46; PDI inh: inactive; ERp5 inh: inactive; S100A4 MyoIIA: inactive

What do the screens show for `COc1ccc(CN2C(=O)c3ccccc3C2C(=O)NCC2CCCO2)c(OC)c1` (stereo not drawn)?
GSIS activator: inactive; PDI inh: inactive

Results for O=C(NCC1CC1)[C@H]1[C@H](CO)[C@H]2Cn3c(ccc(-c4ccccc4F)c3=O)[C@@H]1N2Cc1ccncc1 ?
GSIS activator: inactive; SIRT5 block: inactive; ERp5 inh: inactive; S100A4 MyoIIA: inactive

Results for C[C@H]1CN([C@@H](C)CO)C(=O)CCCn2nncc2CO[C@@H]1CN(C)C(=O)CCCN(C)C ?
GSIS activator: inactive; SIRT5 block: 22; ERp5 inh: inactive; S100A4 MyoIIA: inactive

What do the screens show for `C[C@H]1CN([C@@H](C)CO)C(=O)c2cc(-c3ccncc3)cnc2O[C@H]1CN(C)C(=O)c1ccncc1`?
GSIS activator: inactive; SIRT5 block: 16; ERp5 inh: inactive; S100A4 MyoIIA: inactive

How did CCOC(=O)c1[nH]c2ccc(OC)cc2c1NC(=O)/C=C/c1ccc2c(c1)OCO2 do in these assays?
GSIS activator: 66; PDI inh: inactive

How did C[C@@H]1CN([C@@H](C)CO)S(=O)(=O)c2ccc(-c3cncnc3)cc2O[C@@H]1CN(C)Cc1ccncc1 do in these assays?
GSIS activator: inactive; SIRT5 block: inactive; ERp5 inh: inactive; S100A4 MyoIIA: inactive

What do the screens show for `CN(c1ccccc1)c1ccc(/C=C(/CCC(=O)O)c2nc3ccccc3s2)cc1[N+](=O)[O-]`?
SIRT5 block: 18; PDI inh: inactive; ERp5 inh: inactive; S100A4 MyoIIA: inactive

Results for CO[C@@H]1CN(C)C(=O)c2cc(NC(=O)CC(F)(F)F)ccc2OC[C@H](C)N(C(=O)c2ccccc2F)C[C@@H]1C ?
GSIS activator: inactive; SIRT5 block: inactive; ERp5 inh: inactive; S100A4 MyoIIA: inactive

How did CCN1[C@H](C(=O)N(C)C)[C@@H](CO)[C@@H]2Cn3c(ccc(-c4ccccc4OC)c3=O)[C@@H]21 do in these assays?
GSIS activator: inactive; SIRT5 block: inactive; ERp5 inh: inactive; S100A4 MyoIIA: inactive

Results for C[C@H]1CCCCO[C@H](CN(C)C(=O)Nc2ccc(C(F)(F)F)cc2)[C@@H](C)CN([C@@H](C)CO)C(=O)c2cc(NC(=O)Nc3ccc4c(c3)OCO4)ccc2O1 ?
GSIS activator: inactive; SIRT5 block: inactive; ERp5 inh: inactive; S100A4 MyoIIA: inactive

Results for C[C@@H]1CN([C@H](C)CO)C(=O)c2cccc(NS(=O)(=O)c3ccc(F)cc3)c2O[C@H]1CN(C)CC1CC1 ?
GSIS activator: inactive; SIRT5 block: inactive; ERp5 inh: inactive; S100A4 MyoIIA: inactive

What do the screens show for `O=C1CNC[C@H]2[C@@H](c3ccc(C#CC4CCCC4)cc3)[C@@H](CO)N12`?
GSIS activator: inactive; SIRT5 block: inactive; ERp5 inh: inactive; S100A4 MyoIIA: 88

What do the screens show for `CCCNC(=O)[C@@H]1[C@@H](CO)[C@@H]2Cn3c(ccc(-c4ccccc4F)c3=O)[C@H]1N2CCC`?
GSIS activator: inactive

Results for C(/C=C/c1ccco1)=N/N1CCN(c2ccccc2)CC1 ?
GSIS activator: inactive; PDI inh: inactive

Results for COC(=O)c1cc(-c2ccccc2)n[nH]1 ?
PDI inh: inactive

What do the screens show for `C[C@@H]1CN([C@@H](C)CO)C(=O)c2cc(NS(=O)(=O)c3cn(C)cn3)ccc2O[C@@H]1CN(C)Cc1ccccc1`?
GSIS activator: inactive; SIRT5 block: inactive; ERp5 inh: inactive; S100A4 MyoIIA: inactive
